Assays:
[1] = target: T1, hOAT3 (Homo sapiens, UniProt Q8TCC7); settings: cited from earlier work
T1 sequence (Q8TCC7 1-542): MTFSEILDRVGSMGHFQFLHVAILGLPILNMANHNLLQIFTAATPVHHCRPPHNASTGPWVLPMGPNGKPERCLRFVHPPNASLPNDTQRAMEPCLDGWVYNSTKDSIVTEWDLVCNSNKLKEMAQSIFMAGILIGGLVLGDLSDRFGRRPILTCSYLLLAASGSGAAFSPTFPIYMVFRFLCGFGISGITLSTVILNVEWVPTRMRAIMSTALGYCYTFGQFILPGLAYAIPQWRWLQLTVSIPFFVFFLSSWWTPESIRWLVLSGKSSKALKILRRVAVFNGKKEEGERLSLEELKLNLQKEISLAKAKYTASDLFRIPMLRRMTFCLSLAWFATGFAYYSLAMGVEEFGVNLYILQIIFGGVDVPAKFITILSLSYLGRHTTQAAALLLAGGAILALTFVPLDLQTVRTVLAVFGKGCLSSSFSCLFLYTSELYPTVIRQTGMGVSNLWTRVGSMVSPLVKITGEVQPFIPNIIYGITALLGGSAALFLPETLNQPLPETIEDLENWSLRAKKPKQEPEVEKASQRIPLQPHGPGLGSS

[2] = target: T2, rOat3 (Rattus norvegicus, UniProt Q9R1U7); experiment: 6-CF uptake by rOat3-expressing HEK293 cells; type: cell-based; settings: for inhibition at 100 µM: HEK293, pH 7.4, read-out: Inhibition of rOat3-mediated 6-CF uptake
T2 sequence (Q9R1U7 1-536): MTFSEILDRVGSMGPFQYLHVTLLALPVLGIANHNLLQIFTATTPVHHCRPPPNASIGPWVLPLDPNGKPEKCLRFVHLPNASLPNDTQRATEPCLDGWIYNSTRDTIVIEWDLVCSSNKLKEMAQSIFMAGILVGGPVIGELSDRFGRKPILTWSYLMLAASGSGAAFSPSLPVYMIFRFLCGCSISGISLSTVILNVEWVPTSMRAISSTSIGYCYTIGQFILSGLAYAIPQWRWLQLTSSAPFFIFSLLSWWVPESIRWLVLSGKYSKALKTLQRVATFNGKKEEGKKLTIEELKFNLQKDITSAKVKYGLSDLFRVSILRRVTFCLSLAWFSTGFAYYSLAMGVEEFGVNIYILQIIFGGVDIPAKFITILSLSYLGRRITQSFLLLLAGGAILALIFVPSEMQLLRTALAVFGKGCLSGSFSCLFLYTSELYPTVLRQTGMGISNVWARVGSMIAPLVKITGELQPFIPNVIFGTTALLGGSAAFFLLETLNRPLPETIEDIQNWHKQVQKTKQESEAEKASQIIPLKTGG

[3] = Plasma concentration and urinary excretion of 6-CF in rats; type: in vivo; settings: male, Wistar/ST, rat, iv, 1 mg/kg
Method in brief: (§1)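 Male Wistar/ST rats (7 weeks) were anesthetized with ethyl carbamate/α-chloralose, with femoral artery, vein and bladder catheters. 5% mannitol iv bolus 2.5 mL/kg, then 0.03 mL/min infusion. After 20 min, 6-CF 1 mg/kg iv bolus ± test compound 60 mg/kg, saline vehicle. Plasma sampled 1–60 min, urine 0–60 min; fluorescence read-out. AUC0–60 by trapezoidal rule; CLr = 60-min urinary amount/AUC0–60; mean ± SD, 6–8 rats.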

[4] = target: T3, hOAT1 (Homo sapiens, UniProt Q4U2R8); settings: cited from earlier work
T3 sequence (Q4U2R8 1-563): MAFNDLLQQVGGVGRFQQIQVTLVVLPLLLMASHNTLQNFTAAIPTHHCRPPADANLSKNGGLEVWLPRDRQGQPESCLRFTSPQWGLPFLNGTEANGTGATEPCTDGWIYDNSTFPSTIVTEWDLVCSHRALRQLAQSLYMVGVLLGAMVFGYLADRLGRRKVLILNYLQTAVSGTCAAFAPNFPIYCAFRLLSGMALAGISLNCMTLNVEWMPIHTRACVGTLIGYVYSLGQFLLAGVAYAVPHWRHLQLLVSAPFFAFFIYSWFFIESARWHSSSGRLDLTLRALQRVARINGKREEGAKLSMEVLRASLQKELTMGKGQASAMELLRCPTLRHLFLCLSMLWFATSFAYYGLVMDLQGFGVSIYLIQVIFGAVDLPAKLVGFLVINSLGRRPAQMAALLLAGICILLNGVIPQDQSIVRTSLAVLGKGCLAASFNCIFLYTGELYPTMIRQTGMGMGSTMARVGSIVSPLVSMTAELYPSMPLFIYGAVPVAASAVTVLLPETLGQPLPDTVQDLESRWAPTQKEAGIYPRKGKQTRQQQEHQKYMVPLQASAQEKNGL

[5] = target: T4, rOat1 (Rattus norvegicus, UniProt O35956); experiment: 6-CF uptake by rOat1-expressing HEK293 cells; type: cell-based
T4 sequence (O35956 1-551): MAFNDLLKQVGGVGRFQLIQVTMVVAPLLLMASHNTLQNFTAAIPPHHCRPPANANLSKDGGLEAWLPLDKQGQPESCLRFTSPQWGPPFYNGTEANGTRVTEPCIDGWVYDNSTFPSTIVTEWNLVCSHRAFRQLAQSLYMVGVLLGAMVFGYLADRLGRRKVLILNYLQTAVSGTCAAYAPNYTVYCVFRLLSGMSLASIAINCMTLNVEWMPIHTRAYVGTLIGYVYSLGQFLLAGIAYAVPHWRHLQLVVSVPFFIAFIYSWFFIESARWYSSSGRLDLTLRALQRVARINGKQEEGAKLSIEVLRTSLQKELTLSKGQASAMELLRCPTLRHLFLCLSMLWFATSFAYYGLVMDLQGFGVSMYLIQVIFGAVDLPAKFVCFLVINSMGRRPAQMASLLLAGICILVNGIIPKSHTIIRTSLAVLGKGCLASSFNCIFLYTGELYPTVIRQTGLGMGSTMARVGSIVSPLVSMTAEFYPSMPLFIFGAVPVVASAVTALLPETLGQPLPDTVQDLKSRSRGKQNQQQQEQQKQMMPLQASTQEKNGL

[6] = Renal parameters; type: in vivo; settings: rat; for BUN / Ccr: iv probenecid 100 mg/kg, EGCG 60 mg/kg or 2% D-malate; for Change in blood urea nitrogen (BUN) / Change in creatinine clearance (Ccr): vs control, Dunnett's test
Method in brief: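 Anesthetized, catheterized male Wistar/ST rats on iv 5% mannitol (2.5 mL/kg bolus, 0.03 mL/min infusion; ± 2% D-malate) received 6-CF 1 mg/kg iv alone or with reference inhibitor 100 mg/kg or test compound 60 mg/kg. BUN measured with a colorimetric urea kit; plasma and urine creatinine by kit. Ccr = urinary creatinine excretion rate ÷ plasma creatinine. One-way ANOVA, Dunnett's test vs control.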

[7] = tested on: renal Oats; experiment: Plasma concentration and urinary excretion of 6-CF in rats; type: in vivo; settings: rat; for Decrease of the renal clearance (CLr) of 6-CF: vs control, probenecid 100 mg/kg, EGCG 60 mg/kg, 2% D-malate
Method in brief: as §1

[8] = target: T3, hOAT1; experiment: 6-CF uptake by hOAT1-expressing HEK293 cells; type: cell-based
[9] = target: T1, hOAT3; experiment: 6-CF uptake by hOAT3-expressing HEK293 cells; type: cell-based; settings: for inhibition at 100 µM: HEK293, pH 7.4, read-out: Inhibition of hOAT3-mediated 6-CF uptake
Method in brief: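 After 10 min preincubation at 37 °C in Waymouth buffer pH 7.4, cells took up 1 μM 6-CF with test compound for 2 min, then ice-cold PBS wash, 1% SDS lysis, fluorescence. Vector uptake subtracted. Inhibition type: 6-CF 1–100 μM ± 0.1 mM test compound, Eadie–Hofstee plot; mean ± SE, n = 3–4.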

[10] = target: T3, hOAT1; settings: cited from earlier work; remark: listed apart in the source
[11] = tested on: mouse Oat3; settings: cited from earlier work
[12] = substrate: O=C(O)c1ccc(C(=O)O)c(-c2c3ccc(=O)cc-3oc3cc(O)ccc23)c1; experiment: 6-CF uptake by rOat1-expressing HEK293 cells; type: cell-based, rat; settings: other: HEK293-rOat1, 2 min, 37 °C, pH 7.4, 1-100 μM 6-CF
[13] = EGCG 60 mg/kg iv with 6-CF 1 mg/kg
[14] = compound 100 μM, 6-CF 1 μM, 2 min, 37 °C, pH 7.4

O=C(O)c1ccc(C(=O)O)c(-c2c3ccc(=O)cc-3oc3cc(O)ccc23)c1 [6-CF, 6-carboxyfluorescein]
Vmax of 6-CF transport [1]: 70.0 ± 3.2 pmol/mg/2 min
Km ([1]; read-out: Km of 6-CF transport): 38.4 ± 4.2 µM
Vmax of 6-CF uptake ([2]; HEK293-rOat3, 2 min, 37 °C, pH 7.4): 35.3 ± 1.3 pmol/mg/2 min
CL renal ([3]; plasma and urine): 18.3 ± 6.8 mL/min/kg
AUC(0-t) ([3]; plasma): 573 ng·h/mL
Vmax of 6-CF transport [4]: 125.1 ± 1.6 pmol/mg/2 min
Km ([4]; read-out: Km of 6-CF transport): 6.94 ± 0.33 µM
Vmax of 6-CF uptake ([5]; HEK293-rOat1, 2 min, 37 °C, pH 7.4): 131 ± 3 pmol/mg/2 min

O=C(O)C[C@@H](O)C(=O)O [D-malate]
BUN [6]: 11.4 ± 1.1 mg/dL
Ccr [6]: 2.92 ± 0.66 mL/min/kg
Change in blood urea nitrogen (BUN) [6]: no significant change
Change in creatinine clearance (Ccr) [6]: no significant change
Decrease of the renal clearance (CLr) of 6-CF [7]: ~4 fold

O=C(O[C@@H]1Cc2c(O)cc(O)cc2O[C@@H]1c1cc(O)c(O)c(O)c1)c1cc(O)c(O)c(O)c1 [EGCG, (−)-epigallocatechin-3-gallate]
Type of inhibition ([2]; rOat3, Eadie-Hofstee plot): competitive inhibition
BUN [6]: 11.9 ± 1.3 mg/dL
Ccr [6]: 2.58 ± 0.82 mL/min/kg
Change in blood urea nitrogen (BUN) [6]: no significant change
Change in creatinine clearance (Ccr) [6]: no significant change
Type of inhibition ([8]; hOAT1, Eadie-Hofstee plot): mixed-type inhibition
Type of inhibition ([9]; hOAT3, Eadie-Hofstee plot): competitive inhibition
Increase of 6-CF AUC0–60 [7, 13]: ~2.2 fold
Increase of the plasma concentration of 6-CF at 60 min [7, 13]: ~8 fold
Decrease of the renal clearance (CLr) of 6-CF [7]: ~2.6 fold
Type of inhibition ([5]; rOat1, Eadie-Hofstee plot): competitive inhibition

CC[N+](CC)(CC)CC [TEA, tetraethylammonium]
Inhibition of rOat3-mediated 6-CF uptake [2, 14]: no effects
Inhibition of hOAT1-mediated 6-CF uptake [8, 14]: no effects
Inhibition of hOAT3-mediated 6-CF uptake [9, 14]: no effects
Inhibition of rOat1-mediated 6-CF uptake [5, 14]: no effects

Nc1ncnc2c1ncn2CCOCP(=O)(O)O [adefovir]
Inhibitory effect, OAT1 compared with OAT3 (human) ([8]; 100 μM, hOAT1 vs hOAT3 plot): higher for OAT1 than those for OAT3
Inhibitory effect, OAT1 compared with OAT3 (rat) ([5]; 100 μM, rOat1 vs rOat3 plot): higher for OAT1 than those for OAT3

O.Oc1cc(O)c2c(c1)O[C@H](c1ccc(O)c(O)c1)[C@@H](O)C2 [catechin]
Interaction with hOAT1 [10]: did not interact

O=C(O[C@@H]1Cc2c(O)cc(O)cc2O[C@@H]1c1ccc(O)c(O)c1)c1cc(O)c(O)c(O)c1 [epicatechin gallate]
Inhibition of mouse Oat3 [11]: inhibit

Oc1cc(O)c2c(c1)O[C@H](c1ccc(O)c(O)c1)[C@H](O)C2 [epicatechin]
Interaction with hOAT1 [10]: did not interact
Inhibition of mouse Oat3 [11]: inhibit

CCCN(CCC)S(=O)(=O)c1ccc(C(=O)O)cc1 [probenecid]
inhibition at 100 µM [2]: > 80%
BUN [6]: 12.6 ± 0.7 mg/dL
Ccr [6]: 2.51 ± 0.78 mL/min/kg
Change in blood urea nitrogen (BUN) [6]: no significant change
Change in creatinine clearance (Ccr) [6]: no significant change
inhibition at 100 µM [9]: > 80%
Decrease of the renal clearance (CLr) of 6-CF [7]: ~6 fold

CCCCC[C@H](O)/C=C/[C@H]1[C@H](O)CC(=O)[C@@H]1C/C=C\CCCC(=O)O [prostaglandin E2]
inhibition at 100 µM [2]: > 80%
inhibition at 100 µM [9]: > 80%

B1: rOat1 (Rattus norvegicus) (protein)
chain: MAFNDLLKQVGGVGRFQLIQVTMVVAPLLLMASHNTLQNFTAAIPPHHCRPPANANLSKDGGLEAWLPLDKQGQPESCLRFTSPQWGPPFYNGTEANGTRVTEPCIDGWVYDNSTFPSTIVTEWNLVCSHRAFRQLAQSLYMVGVLLGAMVFGYLADRLGRRKVLILNYLQTAVSGTCAAYAPNYTVYCVFRLLSGMSLASIAINCMTLNVEWMPIHTRAYVGTLIGYVYSLGQFLLAGIAYAVPHWRHLQLVVSVPFFIAFIYSWFFIESARWYSSSGRLDLTLRALQRVARINGKQEEGAKLSIEVLRTSLQKELTLSKGQASAMELLRCPTLRHLFLCLSMLWFATSFAYYGLVMDLQGFGVSMYLIQVIFGAVDLPAKFVCFLVINSMGRRPAQMASLLLAGICILVNGIIPKSHTIIRTSLAVLGKGCLASSFNCIFLYTGELYPTVIRQTGLGMGSTMARVGSIVSPLVSMTAEFYPSMPLFIFGAVPVVASAVTALLPETLGQPLPDTVQDLKSRSRGKQNQQQQEQQKQMMPLQASTQEKNGL
Km [12]: 6.68 ± 0.62 µM

— publication PMC7893792 (ACS Omega, 2021)
